Laboratory results reported in ChEMBL document CHEMBL1123619, “Isothiourea derivatives of 6-phenyl-2,3,5,6-tetrahydroimidazo[2,1-b]thiazole with broad-spectrum anthelmintic activity” (J Med Chem, 1987).

What was measured:
Ovis aries [1] = assay: Antihelmethic activity expressed as the percentage of worms eliminated in the feces in sheep small intestine at peroral dose of 30 mg/kg against Trichostrongylus axei; format: functional; details: route oral
Procedure, shortened: (§1)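 Sheep given a single dose, oral or subcutaneous. Total daily feces collected for 4 days after treatment and examined for expelled worms. Necropsy at day 7 after dosing; lungs, liver and gastrointestinal tract removed and remaining worms identified. Activity calculated by comparing worms passed in feces with those remaining at autopsy. Single animals per test unless otherwise indicated.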

Mus musculus [2] = assay: Nematocidal against Nematospiroides dubius in mouse was determined at 100 mg/kg peroral dose of compound; format: functional; details: route oral
Procedure, shortened: (§2)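 Seven-week-old female LACA mice infected orally with 100 N. dubius L3 larvae; single gavage dose given at day 10 of infection, groups of four mice; necropsy 4 days later; percent activity from worm burdens of treated versus untreated groups.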

Ovis aries [3] = assay: Anthelmintic activity against adult liver fluke (Fasciola hepatica) in sheep, after peroral administration of 20 mg/kg was determined; format: functional; details: route oral
Procedure, shortened: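 Sheep dosed with a single oral dose. Fecal fluke egg output monitored after treatment. Animals necropsied only if the fecal egg count fell. Postmortem Fasciola hepatica burdens compared with untreated control sheep (mean of 10 controls). Single animals per test unless otherwise indicated, with group size given in parentheses. I denotes no effect on fecal fluke egg output.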

Ovis aries [4] = assay: Antihelmethic activity expressed as the percentage of worms eliminated in the feces in sheep large bowel at peroral dose of 30 mg/kg against chabertia ovina.; format: functional; details: route oral; procedure, shortened: as §1
Ovis aries [5] = assay: Antihelmethic activity expressed as the percentage of worms eliminated in the feces in sheep small intestine at peroral dose of 15 mg/kg against Capillaria species.; format: functional; details: route oral; procedure, shortened: as §1
Ovis aries [6] = assay: Antihelmethic activity expressed as the percentage of worms eliminated in the feces in sheep small intestine at subcuteneous dose of 30 mg/kg against Bunostomum trigonocephalum.; format: functional; procedure, shortened: as §1
Ovis aries [7] = species on record: Ovis aries; assay: Antihelmethic activity expressed as the percentage of worms eliminated in the feces in sheep species.; format: functional
Procedure, shortened: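 Sheep; total daily faeces collected for 4 days after treatment and searched for expelled worms; necropsy 7 days post-dose with lungs, liver and GI tract examined and worms identified; activity from worms passed in faeces versus worms remaining in host at autopsy.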

Mus musculus [8] = assay: Nematocidal activity against Nematospiroides dubius induced necropsy in mouse, after oral administration of 12.5 mg/kg of the compound; format: functional
Procedure, shortened: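 Female LACA mice (7 weeks) infected orally with 100 N. dubius L3 larvae; single oral dose as solution in PEG 400 on infection day 10, four mice per group; necropsied 4 days later; percent activity by comparing treated and untreated worm burdens.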

Mus musculus [9] = assay: Nematocidal activity against Nematospiroides dubius induced necropsy in mouse, after oral administration of 50 mg/kg of the compound; format: functional; procedure, shortened: as §2
Ovis aries [10] = assay: Antihelmethic activity expressed as the percentage of worms eliminated in the feces in sheep small intestine at peroral dose of 30 mg/kg against Strongyloides papillosus; format: functional; details: route oral; procedure, shortened: as §1
Ovis aries [11] = assay: Antihelmethic activity expressed as the percentage of worms eliminated in the feces in sheep small intestine at peroral dose of 15 mg/kg against Cooperia curticei; format: functional; details: route oral; procedure, shortened: as §1
Ovis aries [12] = assay: Antihelmethic activity expressed as the percentage of worms eliminated in the feces in sheep small intestine at peroral dose of 15 mg/kg against Strongyloides papillosus; format: functional; details: route oral; procedure, shortened: as §1
Ovis aries [13] = assay: Antihelmethic activity expressed as the percentage of worms eliminated in the feces in sheep large bowel at subcuteneous dose of 30 mg/kg against Trichuris ovis.; format: functional; procedure, shortened: as §1
Ovis aries [14] = assay: Toxic activity expressed as the percentage against liver fluke in the sheep at 300 mg/kg peroral administration of dose; no toxic symptoms observed; format: ADME, organism-based; design: dose 300 mg/kg, route oral; details: in vivo, po
Ovis aries [15] = assay: Antihelmethic activity expressed as the percentage of worms eliminated in the feces in sheep large bowel at peroral dose of 30 mg/kg against Oesophagostomum columbianum.; format: functional; details: route oral; procedure, shortened: as §1

## CS/C(=N\c1cccc(C2CN3CCSC3=N2)c1)Nc1ccc(C#N)cc1 (stereo unspecified)
Ovis aries [1]
  Activity: 100%
Mus musculus [2]
  Activity: 100
Ovis aries [3]
  Activity: 89%
Ovis aries [4]
  Activity: 100%
Ovis aries [5]
  Activity: 0%
Ovis aries [6]
  Activity: 100%
Ovis aries [7]
  Activity: 95%
Mus musculus [8]
  Activity: 28%
Mus musculus [9]
  Activity: 99%
  Reduction: 74%
Ovis aries [10]
  Activity: 100%
Ovis aries [11]
  Activity: 99%
Ovis aries [12]
  Activity: 100%
Ovis aries [13]
  Activity: 100%
Ovis aries [14]
  Activity: no toxic symptoms
Ovis aries [15]
  Activity: 93%
